Tests used:
Conditions in all cases: stereoisomer not certain
UniProt L7MU75 = molecular target: T1, UniProt L7MU75
T1 sequence (whole entry): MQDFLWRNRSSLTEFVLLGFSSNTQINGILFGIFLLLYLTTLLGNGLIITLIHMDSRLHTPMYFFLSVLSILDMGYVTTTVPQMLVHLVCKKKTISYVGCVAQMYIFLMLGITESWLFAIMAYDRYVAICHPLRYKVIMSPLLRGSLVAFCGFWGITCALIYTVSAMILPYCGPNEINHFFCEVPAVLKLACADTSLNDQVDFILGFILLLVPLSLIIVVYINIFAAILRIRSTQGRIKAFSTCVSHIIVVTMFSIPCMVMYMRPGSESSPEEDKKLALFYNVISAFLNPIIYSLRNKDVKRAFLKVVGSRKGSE
How it was run: (§1)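 Assay methods differ from source to source, frequently being transient luciferase assays in mammalian cell lines. For each receptor–molecule pair, the label responsive (active) applies when the original authors judged the measured signal statistically different from baseline, and non-responsive (inactive) applies otherwise.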

UniProt L7N210 = molecular target: T2, UniProt L7N210
T2 sequence (whole entry): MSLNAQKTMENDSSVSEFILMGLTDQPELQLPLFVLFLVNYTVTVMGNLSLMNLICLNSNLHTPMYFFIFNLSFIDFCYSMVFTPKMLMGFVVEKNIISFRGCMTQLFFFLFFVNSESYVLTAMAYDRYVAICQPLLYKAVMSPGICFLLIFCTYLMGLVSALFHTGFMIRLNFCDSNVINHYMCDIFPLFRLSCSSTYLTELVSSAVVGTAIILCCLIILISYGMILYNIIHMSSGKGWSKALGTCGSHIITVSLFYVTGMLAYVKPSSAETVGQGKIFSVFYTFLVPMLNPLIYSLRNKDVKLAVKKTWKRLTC
How it was run: as §1

UniProt Q3KPB0 = molecular target: T3, UniProt Q3KPB0
T3 sequence (whole entry): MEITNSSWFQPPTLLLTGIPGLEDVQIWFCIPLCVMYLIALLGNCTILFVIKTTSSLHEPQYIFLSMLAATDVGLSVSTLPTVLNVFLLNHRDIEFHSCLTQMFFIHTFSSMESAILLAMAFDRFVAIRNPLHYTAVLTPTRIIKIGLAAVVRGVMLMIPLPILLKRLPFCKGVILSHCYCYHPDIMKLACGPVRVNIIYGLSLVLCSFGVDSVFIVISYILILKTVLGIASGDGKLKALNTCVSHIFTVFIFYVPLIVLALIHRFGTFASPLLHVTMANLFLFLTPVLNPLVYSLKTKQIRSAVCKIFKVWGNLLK
How it was run: as §1

UniProt Q3U0P3 = molecular target: T4, UniProt Q3U0P3
T4 sequence (whole entry): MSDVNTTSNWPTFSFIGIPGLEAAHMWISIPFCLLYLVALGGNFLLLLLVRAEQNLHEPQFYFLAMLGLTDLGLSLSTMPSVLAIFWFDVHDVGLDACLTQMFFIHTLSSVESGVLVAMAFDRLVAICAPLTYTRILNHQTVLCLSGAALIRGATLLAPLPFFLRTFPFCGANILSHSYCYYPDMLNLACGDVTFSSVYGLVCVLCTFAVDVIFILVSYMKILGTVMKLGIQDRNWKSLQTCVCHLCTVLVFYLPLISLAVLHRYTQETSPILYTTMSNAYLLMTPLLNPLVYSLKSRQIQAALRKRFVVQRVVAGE
How it was run: as §1

UniProt Q7TQU8 = molecular target: T5, UniProt Q7TQU8
T5 sequence (whole entry): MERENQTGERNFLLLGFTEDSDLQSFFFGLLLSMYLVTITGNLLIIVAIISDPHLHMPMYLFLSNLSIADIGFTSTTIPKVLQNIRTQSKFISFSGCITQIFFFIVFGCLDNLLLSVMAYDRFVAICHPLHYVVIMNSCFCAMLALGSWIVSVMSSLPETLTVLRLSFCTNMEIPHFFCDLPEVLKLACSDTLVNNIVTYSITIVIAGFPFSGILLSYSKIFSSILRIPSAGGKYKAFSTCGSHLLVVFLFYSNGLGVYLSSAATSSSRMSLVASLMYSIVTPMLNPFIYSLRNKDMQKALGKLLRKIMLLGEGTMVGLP
How it was run: as §1

UniProt Q7TR79 = molecular target: T6, UniProt Q7TR79
T6 sequence (whole entry): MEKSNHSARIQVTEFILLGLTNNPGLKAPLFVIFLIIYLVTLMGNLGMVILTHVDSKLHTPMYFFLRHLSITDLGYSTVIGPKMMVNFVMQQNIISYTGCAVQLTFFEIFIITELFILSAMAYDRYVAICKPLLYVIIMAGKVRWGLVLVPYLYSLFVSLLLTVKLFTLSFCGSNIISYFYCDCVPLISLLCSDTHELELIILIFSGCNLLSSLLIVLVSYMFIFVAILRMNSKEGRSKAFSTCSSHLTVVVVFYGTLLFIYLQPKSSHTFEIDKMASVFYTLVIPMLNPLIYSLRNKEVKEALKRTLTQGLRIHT
How it was run: as §1

UniProt Q7TQV4 = molecular target: T7, UniProt Q7TQV4
T7 sequence (whole entry): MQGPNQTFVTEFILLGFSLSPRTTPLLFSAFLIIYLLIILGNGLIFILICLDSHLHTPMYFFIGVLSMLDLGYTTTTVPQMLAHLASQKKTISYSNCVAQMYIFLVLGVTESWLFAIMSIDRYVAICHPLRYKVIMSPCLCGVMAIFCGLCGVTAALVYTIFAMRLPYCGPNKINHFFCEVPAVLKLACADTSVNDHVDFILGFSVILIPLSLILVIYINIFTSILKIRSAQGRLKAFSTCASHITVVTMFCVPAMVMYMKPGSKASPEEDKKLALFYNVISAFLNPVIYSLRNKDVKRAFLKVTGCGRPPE
How it was run: as §1

UniProt Q7TR71 = molecular target: T8, UniProt Q7TR71
T8 sequence (whole entry): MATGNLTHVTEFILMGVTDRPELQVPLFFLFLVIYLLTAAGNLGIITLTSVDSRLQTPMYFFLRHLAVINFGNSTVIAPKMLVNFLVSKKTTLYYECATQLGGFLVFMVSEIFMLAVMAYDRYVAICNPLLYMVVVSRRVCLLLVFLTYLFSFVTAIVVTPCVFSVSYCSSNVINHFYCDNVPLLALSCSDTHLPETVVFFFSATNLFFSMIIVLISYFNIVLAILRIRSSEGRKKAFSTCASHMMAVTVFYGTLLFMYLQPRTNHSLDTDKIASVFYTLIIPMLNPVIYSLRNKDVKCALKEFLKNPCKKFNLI
How it was run: as §1

UniProt Q7TRA3 = molecular target: T9, UniProt Q7TRA3
T9 sequence (whole entry): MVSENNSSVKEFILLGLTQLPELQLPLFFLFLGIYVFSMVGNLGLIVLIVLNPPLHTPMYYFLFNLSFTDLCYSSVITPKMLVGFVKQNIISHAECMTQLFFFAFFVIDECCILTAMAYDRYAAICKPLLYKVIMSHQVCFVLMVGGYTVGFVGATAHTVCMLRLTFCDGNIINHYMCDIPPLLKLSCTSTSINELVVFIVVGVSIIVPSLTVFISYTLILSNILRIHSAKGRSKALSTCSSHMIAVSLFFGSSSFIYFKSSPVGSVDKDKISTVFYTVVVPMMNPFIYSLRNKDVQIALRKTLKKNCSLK
How it was run: as §1

UniProt Q7TRE4 = molecular target: T10, UniProt Q7TRE4
T10 sequence (whole entry): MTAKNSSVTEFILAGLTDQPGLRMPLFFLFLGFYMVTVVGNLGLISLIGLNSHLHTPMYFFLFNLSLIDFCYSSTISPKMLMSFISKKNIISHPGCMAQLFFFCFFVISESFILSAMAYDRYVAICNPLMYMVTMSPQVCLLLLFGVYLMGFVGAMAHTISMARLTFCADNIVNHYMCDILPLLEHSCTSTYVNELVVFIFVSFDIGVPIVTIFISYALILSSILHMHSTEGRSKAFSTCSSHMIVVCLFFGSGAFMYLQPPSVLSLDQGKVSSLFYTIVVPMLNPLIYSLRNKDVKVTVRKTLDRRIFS
How it was run: as §1

UniProt Q7TRN9 = molecular target: T11, UniProt Q7TRN9
T11 sequence (whole entry): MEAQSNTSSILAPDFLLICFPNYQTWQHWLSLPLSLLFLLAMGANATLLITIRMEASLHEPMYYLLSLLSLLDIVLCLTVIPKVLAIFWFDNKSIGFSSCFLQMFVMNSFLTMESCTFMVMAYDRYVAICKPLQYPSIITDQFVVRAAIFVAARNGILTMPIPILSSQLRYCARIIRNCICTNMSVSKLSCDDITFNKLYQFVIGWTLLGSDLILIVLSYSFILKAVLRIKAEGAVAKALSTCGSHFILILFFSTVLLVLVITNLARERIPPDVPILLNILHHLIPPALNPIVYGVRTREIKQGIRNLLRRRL
How it was run: as §1

Measured: odorant receptor agonist call

OCCCCCCCCCO
inactive: UniProt L7MU75 | UniProt L7N210 | UniProt Q3KPB0 | UniProt Q3U0P3 | UniProt Q7TQU8 | UniProt Q7TR79

CCCCC=O
inactive: UniProt L7MU75 | UniProt L7N210 | UniProt Q3KPB0 | UniProt Q3U0P3 | UniProt Q7TQU8 | UniProt Q7TR79

CC(=O)OCC=C(C)C
inactive: UniProt L7MU75 | UniProt L7N210 | UniProt Q3KPB0 | UniProt Q3U0P3 | UniProt Q7TQU8 | UniProt Q7TR71 | UniProt Q7TR79 | UniProt Q7TRA3 | UniProt Q7TRE4
active: UniProt Q7TQV4

CCCCCCCO
inactive: UniProt L7MU75 | UniProt L7N210 | UniProt Q3KPB0 | UniProt Q3U0P3 | UniProt Q7TQU8 | UniProt Q7TQV4 | UniProt Q7TR71 | UniProt Q7TR79 | UniProt Q7TRA3 | UniProt Q7TRE4 | UniProt Q7TRN9

CCCCC(=O)CC
inactive: UniProt L7MU75 | UniProt L7N210 | UniProt Q3KPB0 | UniProt Q3U0P3 | UniProt Q7TQU8 | UniProt Q7TQV4 | UniProt Q7TR71 | UniProt Q7TR79 | UniProt Q7TRA3 | UniProt Q7TRE4

CC(=O)OC1(C)CCC23CC1C(C)(C)C2CCC3C (stereo not given)
active: UniProt Q3U0P3 | UniProt Q7TQU8
inactive: UniProt L7MU75 | UniProt L7N210 | UniProt Q3KPB0 | UniProt Q7TR79

CCCCCCCCCC=CC=O
inactive: UniProt L7MU75 | UniProt L7N210 | UniProt Q3KPB0 | UniProt Q3U0P3 | UniProt Q7TQU8 | UniProt Q7TR79

CCCCCCCCCS
inactive: UniProt L7MU75 | UniProt L7N210 | UniProt Q3KPB0 | UniProt Q3U0P3 | UniProt Q7TQU8 | UniProt Q7TQV4 | UniProt Q7TR71 | UniProt Q7TR79 | UniProt Q7TRA3 | UniProt Q7TRE4

CCCCC(C)=O
inactive: UniProt L7MU75 | UniProt L7N210 | UniProt Q3KPB0 | UniProt Q3U0P3 | UniProt Q7TQU8 | UniProt Q7TQV4 | UniProt Q7TR71 | UniProt Q7TR79 | UniProt Q7TRA3 | UniProt Q7TRE4

CCCCCCCC(C)=O
inactive: UniProt L7MU75 | UniProt L7N210 | UniProt Q3KPB0 | UniProt Q3U0P3 | UniProt Q7TQU8 | UniProt Q7TQV4 | UniProt Q7TR71 | UniProt Q7TR79 | UniProt Q7TRA3 | UniProt Q7TRE4

— the M2OR odorant receptor database
